# Source: publication PMC10085907 (Clinical Pharmacokinetics, 2023)
# Key:
# [1] = cited from earlier work
# [2] = cited from earlier work; remark: listed apart in the source
# [3] = biological target: T1, CYP2C19 (Homo sapiens, UniProt P33261); assay type: in vivo; conditions: healthy CYP2C19 extensive metabolizers; 7 days of dosing
# [4] = at the therapeutic dose; cited from earlier work
# [5] = assay type: in vivo, human; conditions: atovaquone/proguanil 250/100 mg alone; N = 16; mean ± SD
# Procedure, shortened: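 Healthy CYP2C19 *1/*1 subjects (PCR-genotyped) in a crossover design; acid reducer given orally once daily for 6 days at the approved maximum dose, then co-dosed with oral atovaquone/proguanil. Plasma sampled to 48 h, urine in 0–8, 8–24 and 24–48 h intervals, both assayed by HPLC-MS/MS. Non-compartmental analysis: t½ = ln2/λz, CL/F = dose/AUCinf, fe = 48-h urinary proguanil/dose.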
# [6] = proguanil alone, previous study; cited from earlier work
# [7] = test system: CYP3A4; conditions: read-out: CYP3A4 inhibition IC50; in vitro; cited from earlier work
# [8] = biological target: T1, CYP2C19; conditions: read-out: CYP2C19 half-maximum inhibitory concentration (IC50); in vitro; cited from earlier work
# T1 sequence (P33261 whole entry): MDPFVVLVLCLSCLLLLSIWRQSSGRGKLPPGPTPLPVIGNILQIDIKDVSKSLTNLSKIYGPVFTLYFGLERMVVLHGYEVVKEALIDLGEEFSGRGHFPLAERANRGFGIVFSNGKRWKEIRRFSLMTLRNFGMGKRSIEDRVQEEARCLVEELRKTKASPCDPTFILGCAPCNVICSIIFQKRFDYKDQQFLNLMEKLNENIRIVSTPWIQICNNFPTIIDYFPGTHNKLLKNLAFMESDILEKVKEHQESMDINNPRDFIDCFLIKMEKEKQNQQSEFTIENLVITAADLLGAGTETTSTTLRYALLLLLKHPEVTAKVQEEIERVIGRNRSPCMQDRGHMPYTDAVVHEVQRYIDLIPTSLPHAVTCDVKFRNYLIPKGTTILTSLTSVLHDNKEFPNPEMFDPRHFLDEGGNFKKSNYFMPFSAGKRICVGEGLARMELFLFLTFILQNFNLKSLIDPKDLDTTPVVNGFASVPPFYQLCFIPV
structure (smiles),measurement,setting,value
Cc1c(OCC(F)(F)F)ccnc1C[S+]([O-])c1nc2ccccc2[nH]1 (stereo not drawn) [lansoprazole],Biopharmaceutical Classification System (BCS) class,[1],class II
"[H]/N=C(\N/C(=N/[H])Nc1ccc(Cl)cc1)NC(C)C [Proguanil, proguanil]",Biopharmaceutical Classification System (BCS) class,[1],class III
same,Fraction of the dose renally excreted,[2],40–60%
"Cc1nc2c(O[C@H]3CCOc4cc(F)cc(F)c43)cc(C(=O)N(C)C)cc2[nH]1 [Tegoprazan, tegoprazan]",Effect on CYP2C19 activity (conclusion from proguanil PK),[3],neither an inhibitor nor an inducer of CYP2C19
same,Unbound Cmax,[4],approximately 1.3 µM
"CC1(C)N=C(N)N=C(N)N1c1ccc(Cl)cc1 [Cycloguanil, cycloguanil]",Metabolic ratio (AUCinf of cycloguanil to AUCinf of proguanil),[5],0.35
same,Metabolic ratio (cycloguanil-to-proguanil ratio),[6],0.84
"O=C1C(O)=C([C@H]2CC[C@H](c3ccc(Cl)cc3)CC2)C(=O)c2ccccc21 [Atovaquone, atovaquone]",Excreted unchanged in the feces,[2],≥ 94%
"CNCc1cc(-c2ccccc2F)n(S(=O)(=O)c2cccnc2)c1 [Vonoprazan, vonoprazan]",IC50,[8],13 µM
same,Unbound maximum plasma concentration (Cmax),[4],approximately 0.01 µM
COc1ccc2[nH]c([S+]([O-])Cc3ncc(C)c(OC)c3C)nc2c1 (stereo not drawn) [omeprazole],Biopharmaceutical Classification System (BCS) class,[1],class II
